Data on 9 molecules can be found in ChEMBL document CHEMBL1137746, “New insights into the antioxidant activity of hydroxycinnamic acids: Synthesis and physicochemical characterization of novel halogenated derivatives” (Eur J Med Chem, 2009).

The nature of data set [1]: DPPH radical scavenging activity assessed as Trolox equivalent antioxidant capacity at 50 uM after 40 mins. Type of data set: functional. Summed up:
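DPPH in ethanol; decrease in absorbance at 517 nm measured. Blank was ethanol; control was DPPH solution in ethanol. Triplicate. Trolox used as reference; TE = (A_control − A_test)/(A_control − A_trolox), A_control being DPPH solution without sample.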
(Loss of DPPH colour is used to gauge radical scavenging.)

A short description of data set [2]: ABTS radical scavenging activity assessed as Trolox equivalent antioxidant capacity at 50 uM by spectrophotometric analysis. Format: physicochemical. Summed up:
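ABTS•+ generated from 7 mM ABTS in water with 2.45 mM potassium persulfate, kept dark at room temperature 12–16 h. Ethanolic compound solutions added to 180 µL radical solution; absorbance followed over 20 min. Blank control set as 100% radical. Triplicate. TE = (A_control − A_test)/(A_control − A_trolox); Trolox reference.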

A short description of data set [3]: Octanol-water partition coefficient, log P of the compound.

The term logP denotes a log measure of how a compound divides between an organic and an aqueous phase. Lower therefore signals lower lipophilicity.

For the molecule `CCOC(=O)/C=C/c1cc(O)c(O)c(Br)c1`, the Activity in data set [1] worked out at 0.938; in data set [2] it was 2.527. Further, the logP in data set [3] was 2.58.

Take `COc1cc(/C=C/C(=O)O)cc(Br)c1O`: the results for the Activity in data set [1] and in data set [2] were 0.808 and 2.554, respectively. In data set [3], this molecule showed a logP of 2.25.

As for `O=C(O)/C=C/c1cc(O)c(O)c(Br)c1`, the Activity came to 1.01 in data set [1] and 2.496 in data set [2]. The same molecule gave a logP in data set [3] of 1.98.

As for `CCOC(=O)/C=C/c1cc(Br)c(O)c(OC)c1`, the Activity in data set [1] was determined as 0.558; in data set [2], 2.558. The same molecule showed a logP in data set [3] of 2.85.

For `O=C(O)/C=C/c1ccc(O)c(O)c1` [CAFFEIC ACID], the Activity turned out to be 0.978 in data set [1] and 2.538 in data set [2].

Regarding `CCOC(=O)/C=C/c1ccc(O)c(O)c1` [ETHYL CAFFEATE], the Activity was found to be 0.877 in data set [1] and 2.558 in data set [2]. Also, in data set [3], the logP amounted to 1.75.

As to `CCOC(=O)/C=C/c1ccc(O)c(OC)c1` [ETHYL FERULATE], the results for the Activity in data set [1] and in data set [2] were 0.593 and 2.538, respectively. This molecule came in with a log partition coefficient (logP) in data set [3] of 2.02.

For `COc1cc(/C=C/C(=O)O)ccc1O` [FERULATE], the Activity was determined as 0.781 in data set [1] and 2.534 in data set [2]. For the same molecule, in data set [3], the lipophilicity (logP) is 1.42.

Turning to `COc1cc(/C=C/C(=O)O)cc(OC)c1O` [SINAPINATE], the Activity in data set [1] is 0.862; in data set [2], 2.538.
